Article PMC5774632 (Science translational medicine, 2017)

Columns and labels:
[1] = tested on: C57BL/6 mice; experiment: 5FU survival assay; type: in vivo, mouse; conditions: for survival in serial 5FU assay: 10-day intervals; for increase in median survival over controls / median survival: 100 mg/kg IP 12 h before each 5FU
How it was run: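 Female C57BL/6 mice, 8–10 weeks old, got 150 mg/kg 5FU IP once every 7 or 10 days. Test compound was given IP at 50 or 100 mg/kg at 30 minutes, 12 hours and/or 24 hours before each 5FU dose. Mice were monitored daily.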

[2] = tested on: RB-expressing human cell lines; conditions: vast majority of RB-expressing human cell lines; cited from earlier work
[3] = tested on: BM HSCs; experiment: H2B-GFP label dilution assay; type: in vivo, mouse
How it was run: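 Adult homozygous H2B-GFP;M2-rtTA mice got 2 mg/ml doxycycline in drinking water for 6 weeks. Two weeks after withdrawal, vehicle or 150 mg/kg test compound was gavaged 12 h before vehicle or 150 mg/kg 5FU. BM was harvested 4 weeks after 5FU, and Lin−c-Kit+Sca-1+CD150+CD48− HSC H2B-GFP dilution was curve-fitted. PI = daughter cells per labelled HSC; log2(PI) = divisions. Mean ± SD, 3–6 mice, 3 experiments.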

[4] = after intraperitoneal injection; cited from earlier work
[5] = ref not given; cited from earlier work
[6] = Terminal half-lives of SCLC standard of care chemotherapy agents; type: in vivo; conditions: 4 half-lives
[7] = tested on: murine HSPCs; experiment: In vivo G1T28 dose response and pharmacodynamic assay; set-up: species or system mouse
How it was run: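 Female C57BL/6 mice, 8–10 weeks old, got a single IP dose of 50 or 100 mg/kg test compound. EdU 10 mg/kg IP followed at 0.5 to 168 h, and BM and thymus were harvested 2 h later. Surface-stained cells were live/dead-labelled, fixed in 5% formalin, permeabilised with saponin and click-stained with Alexa Fluor 555 azide. DNA was stained with 2 μg/ml DAPI before flow cytometry. n = 3–6 mice/dose/time point.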

[8] = Human PK study, first-in-human Phase I, single IV infusion; type: in vivo
How it was run: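 Healthy volunteers got a single IV infusion (6–192 mg/m2), with blood sampled predose and at multiple later times. Plasma was spiked with D3-labelled internal standard and protein-precipitated with acetonitrile, then quantified by validated LC-MS/MS. Calibration was 0.5 to 1,000 ng/mL, weighted (1/x2) linear, LLOQ 0.5 ng/mL. PK parameters were derived by noncompartmental and compartmental methods.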

[9] = Human safety and tolerability assessment, Phase I healthy volunteers; type: in vivo
How it was run: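 Single-centre, double-blind, randomised, placebo-controlled (3:1) single-dose IV study in healthy adults aged 18–60, BMI 18–32 kg/m2, ≥50 kg. Doses were 6, 12, 24, 48, 96 or 192 mg/m2. Subjects stayed in clinic Day −1 to Day 5 and returned Days 7, 10 and 14. Monitoring covered AEs, clinical laboratory tests, vital signs, 12-lead ECG and physical examination. Toxicity was graded by CTCAE v4.0.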

[10] = tested on: human BM HSPCs; experiment: Human BM proliferation assay; type: in vivo; conditions: 192 mg/m^2, 24 hours after dose
How it was run: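 Healthy volunteers in the 192 mg/m2 single-IV-dose cohort each gave one bone marrow aspirate: predose (n = 5), 24 h (n = 3) or 32 h (n = 4). Lineages were identified by flow cytometry with CD45, CD34, CD14, CD11b, CD71 and CD61. Cell cycle phase (G0/G1 vs S/G2/M) came from DRAQ5 DNA content.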

[11] = tested on: BM progenitors; experiment: Single dose 5FU hematologic recovery and methylcellulose colony formation assay; type: in vivo, mouse
[12] = tested on: HSCs; experiment: Serial 5FU treatment and competitive BM reconstitution assay; type: in vivo, mouse; conditions: for long-term reconstitution of PB lineages by donor HSCs, primary transplantation: vs 5FU only
How it was run: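 Donors were female CD45.1 mice given 4 rounds of PBS or 150 mg/kg 5FU at 3-week intervals; some got 150 mg/kg test compound by gavage (vehicle 50 mM citrate, pH 4.0) 30 min before each 5FU. Eight weeks after the last dose, 500,000 donor BM cells plus 500,000 CD45.2 competitor cells went into C57BL/6 recipients irradiated with 2 × 540 rads. Five donors per group, five recipients each. Lineage chimerism was tracked in PB every 4 weeks for ≥16 weeks.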

[13] = single agent, 6 weeks after doxycycline removal
[14] = after G1T28 treatment, single IP 50 or 100 mg/kg
[15] = human, plasma, intravenous, 192 mg/m2
[16] = G1T28 12 hours before single 5FU, 4 weeks after 5FU
[17] = 4 rounds of 5FU at 3-week intervals

## CC(=O)c1c(C)c2cnc(Nc3ccc(N4CCNCC4)cn3)nc2n(C2CCCC2)c1=O [palbociclib, reference compound]
[1]
  survival in serial 5FU assay: survival benefit
[2]
  EC50: > 2000 nM

## O=c1[nH]cc(F)c(=O)[nH]1 [5FU, 5-fluorouracil, reference compound]
[3]; [13]
  average number of HSC divisions: 5.3 ± 0.5 divisions
  proliferation index (PI): 41.3 ± 5.4
[4]
  plasma t1/2: 0.167 to 0.333 h

## N.N.O=C([O-])C1(C(=O)[O-])CCC1.[Pt+2] [carboplatin]
[5]
  terminal half-life: 6 h

## COc1cc([C@@H]2c3cc4c(cc3[C@@H](O[C@@H]3O[C@@H]5CO[C@@H](C)O[C@H]5[C@H](O)[C@H]3O)[C@H]3COC(=O)[C@H]23)OCO4)cc(OC)c1O [etoposide]
[6]
  fraction cleared during a 32-hour G1 arrest: approximately 94%
[5]
  terminal half-life: 7.5 h

## CN(C)C(=O)c1cc2cnc(Nc3ccc(N4CCNCC4)cn3)nc2n1C1CCCC1 [ribociclib, reference compound]
[1]
  survival in serial 5FU assay: survival benefit

## CN1CCN(c2ccc(Nc3ncc4cc5n(c4n3)C3(CCCCC3)CNC5=O)nc2)CC1 [G1T28, trilaciclib]
[7]; [14]
  duration of reduction in EdU incorporation in HSCs before recovery: up to 36 hours
  time of minimum EdU incorporation and S/G2/M cell frequency in HSCs: 12 h
[7]; single IP dose, 12 hours after treatment
  EdU incorporation (S-phase cells) in all hematopoietic cell types: dose-dependent reduction in EdU incorporation
[8]; after end of infusion
  end of fast α-phase of elimination: approximately 4 h
  end of β-phase of elimination: approximately 36 h
[8]; human, plasma, intravenous
  half-life: 5.32 to 9.28 h
[8]; [15]
  Cmax: 1700 ng/mL
  half-life: 12.9 to 14.7 h
[8]; human, plasma, iv
  Tmax: 0.25 to 0.47 h
[8]; in vivo
  contribution of the terminal phase to the effective half-life: 15-20%
[9]; all treatment groups
  clinical laboratory testing, vital signs, ECG, physical examination, body weight: no clinically relevant changes
[9]; single IV infusion
  most frequently reported TEAEs: headache and nausea
  severe or life-threatening TEAEs: No TEAEs of severe or life-threatening intensity were reported
[9]; single IV infusion, all test doses
  tolerability: well tolerated
[9]; single dose, up to 14 days after infusion
  peripheral blood cell counts: did not significantly alter
[10]
  reduction in S/G2/M cell frequency of total BM cells: 45%
[1]; 5FU at 7-day intervals
  increase in median survival over controls: 55%
  median survival: 28 days
[1]; 5FU at 10-day intervals
  increase in median survival over controls: 125%
  median survival: 63 days
[1]; 10-day assay, G1T28 30 minutes before each 5FU
  survival protection: Marked protection
[1]; 10-day assay, G1T28 given twice, −24 h and −30 min
  survival protection over treatment at −30 min alone: no additional protection
[3]; [16]
  average number of HSC divisions: 4.6 ± 0.4 divisions
  proliferation index (PI): 25.2 ± 4.7
[3]; [13]
  average number of HSC divisions: 2.4 ± 1.0 divisions
  proliferation index (PI): 6.2 ± 2.6
[11]; 1 and 2 days after 5FU treatment
  colony-forming cells surviving: increased the number of colony-forming cells
[11]; G1T28 30 minutes before single 5FU
  PB count recovery: significantly accelerated the PB count recovery
[12]; [17]
  long-term reconstitution of PB lineages by donor HSCs, primary transplantation: enhanced reconstitution of all lineages
[12]; secondary transplantation 32 weeks after initial transplantation
  reconstitution in secondary recipients: significantly greater overall reconstitution

B1: pegfilgrastim (protein, chains of the INN, looked up)
chain: TPLGPASSLPQSFLLKCLEQVRKIQGDGAALQEKLCATYKLCHPEELVLLGHSLGIPWAPLSSCPSQALQLAGCLSQLHSGLFLYQGLLQALEGISPELGPTLDTLQLDVADFATTIWQQMEELGMAPALQPTQGAMPAFASAFQRRAGGVLVASHLQSFLEVSYRVLRHLAQP
modifications: PEG
[1]
  survival in serial 5FU assay: survival benefit
[12]; [17]
  long-term HSC function, combined use of pegfilgrastim with G1T28: abolished the HSC protective effect of G1T28
  long-term reconstitution of PB lineages by donor HSCs, primary transplantation: did not benefit long-term HSC function
